Reference: ChEMBL document CHEMBL1145456, “Antitumor agents 253. Design, synthesis, and antitumor evaluation of novel 9-substituted phenanthrene-based tylophorine derivatives as potential anticancer agents” (J Med Chem, 2007)
Active and inactive are the calls of the source. No cut-off for these calls is given here.

Assays:
A549 [1] = test: Antitumor activity against human A549 xenografted SCID mouse model at 10 mg/kg, ip after 5 days; assay type: functional, organism-based; parameters: dose 10 mg/kg
How it was run: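 Male SCID mice were inoculated s.c. on the dorsal side with 1.5 × 10⁷ A549 cells. Day 1 was when tumors reached ≥5 mm; groups of six. Dosing ip at 10 mL/kg every 4 days for six doses. Tumor size and body weight recorded every 4 days. Tumor weight = length × width² × 0.5. T/C = (Tn−T1)/(Cn−C1) × 100% against vehicle.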

A549 [2] = test: Cytotoxicity against human A549 cells by SRB microtiter plate assay; assay type: functional, cell-based
How it was run: (§1)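 Cells were cultured at 37 °C, 5% CO₂, in RPMI-1640 with 25 mM HEPES, 2% bicarbonate, 10% FBS and kanamycin. Compounds were added from DMSO stocks, final DMSO ≤1% (v/v). IC₅₀ was interpolated from dose-response data. Each test was run in triplicate in independent experiments.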

KB = test: Cytotoxicity against human KB cells by SRB microtiter plate assay; assay type: functional, cell-based
How it was run: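 KB cells grown at 37 °C, 5% CO₂, humidified, in RPMI-1640 with 25 mM HEPES, 2% (w/v) sodium bicarbonate, 10% FBS and 100 µg/mL kanamycin. Compounds were added from DMSO stocks, with final DMSO at or below 1% (v/v). IC₅₀ was interpolated from dose-response data. Each test was run in triplicate, and independent tests were repeated.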

DU-145 = test: Cytotoxicity against human DU145 cells by SRB microtiter plate assay; assay type: functional, cell-based; how it was run: as §1
ZR-75-1 = test: Cytotoxicity against human ZR751cells by SRB microtiter plate assay; assay type: functional, cell-based; how it was run: as §1
[3] = Cytotoxicity against multidrug resistant human KB-Vin cells by SRB microtiter plate assay; assay type: functional, cell-based; how it was run: as §1

Structure (SMILES)	IC50 (A549 [2]; Homo sapiens, A549) [µM]	IC50 (KB; Homo sapiens, KB) [µM]	IC50 (DU-145; Homo sapiens, DU-145) [µM]	IC50 (ZR-75-1; Homo sapiens, ZR-75-1) [µM]	IC50 ([3]; Homo sapiens, KBVIN) [µM]	also measured
COc1ccc2c(CN3CCC(CO)CC3)cc3cc4c(cc3c2c1)OCO4 [listing 1 of 2 here]	–	–	–	–	–	Activity (A549 [1]): Active
O=C(O)C1CCN(Cc2cc3cc4c(cc3c3cc(OCc5ccccc5)ccc23)OCO4)CC1	2.1	–	–	–	–	–
COc1ccc2c3c(c4cc(OC)c(OC)cc4c2c1)C[C@H]1CCCN1C3 [(-)-ANTOFINE]	0.008	0.013	0.009	0.008	0.009	–
OC[C@@H]1CCCCN1Cc1cc2cc3c(cc2c2cc(OCc4ccccc4)ccc12)OCO3	1.3	–	–	–	–	–
COc1ccc2c(CNCCCCCCO)cc3cc4c(cc3c2c1)OCO4	0.2	–	–	–	–	IC50 (KB; kb): 0.25 µM; IC50 (DU-145; du-145): 0.44 µM; IC50 (ZR-75-1; zr-75-1): 0.13 µM; IC50 [3]: 0.35 µM
COc1ccc2c(CN3CCCC[C@H]3CO)cc3cc4c(cc3c2c1)OCO4	–	–	–	–	–	IC50 (DU-145; du-145): 0.09 µM; IC50 (ZR-75-1; zr-75-1): 0.08 µM; IC50 [3]: 0.09 µM
COc1ccc2c(CN3CCN(CCO)CC3)cc3cc4c(cc3c2c1)OCO4	0.63	0.5	0.25	0.23	0.51	–
OCC1CCN(Cc2cc3cc4c(cc3c3cc(OCc5ccccc5)ccc23)OCO4)CC1	0.7	–	–	–	–	–
COc1ccc2c(CN3CCC(C(=O)O)CC3)cc3cc4c(cc3c2c1)OCO4	0.23	0.15	0.31	0.25	0.38	–
COc1ccc2c(CN3CCC(CO)CC3)cc3cc4c(cc3c2c1)OCO4 [listing 2 of 2 here]	–	–	0.05	0.04	–	IC50 (A549 [2]; a549): 0.07 µM; IC50 (KB; kb): 0.07 µM; IC50 [3]: 0.04 µM
COc1ccc2c(CNCCCCCO)cc3cc4c(cc3c2c1)OCO4	0.27	–	–	–	–	–
COc1cccc2c1C(=O)c1c(O)c3c(c(O)c1C2=O)C[C@@](O)(C(=O)CO)C[C@@H]3O[C@H]1C[C@H](N)[C@H](O)[C@H](C)O1 [DOXORUBICIN]	0.18	0.18	0.13	0.04	> 4	–
COc1cc([C@@H]2c3cc4c(cc3[C@@H](O[C@@H]3O[C@@H]5CO[C@@H](C)O[C@H]5[C@H](O)[C@H]3O)[C@H]3COC(=O)[C@H]23)OCO4)cc(OC)c1O [ETOPOSIDE]	1.4	4.8	2.4	3.1	> 10	–
COc1ccc2c(CN3CCC(CCO)CC3)cc3cc4c(cc3c2c1)OCO4	0.15	–	–	–	–	IC50 (KB; kb): 0.42 µM; IC50 (DU-145; du-145): 0.15 µM; IC50 (ZR-75-1; zr-75-1): 0.03 µM; IC50 [3]: 0.5 µM
COc1ccc2c(CN3CCCC[C@H]3C(=O)O)cc3cc4c(cc3c2c1)OCO4	0.5	–	–	–	–	–
COc1ccc2c(CN3CCN(CCOCCO)CC3)cc3cc4c(cc3c2c1)OCO4	57.1	–	–	–	–	–
CC[C@]1(O)C[C@H]2CN(CCc3c([nH]c4ccccc34)[C@@](C(=O)OC)(c3cc4c(cc3OC)N(C=O)[C@H]3[C@@](O)(C(=O)OC)[C@H](OC(C)=O)[C@]5(CC)C=CCN6CC[C@]43[C@@H]65)C2)C1 [VINCRISTINE]	0.04	0.006	0.085	0.04	5.3	–
